From ChEMBL document CHEMBL3352396, “Zwitterionic pyrimidinium adducts as antioxidants with therapeutic potential as nitric oxide scavenger” (Eur J Med Chem, 2014)

Experiment: Nitric oxide scavenging activity by naphthylethylenediamine dihydrochloride based Griesse-Ilosavay method relative to ascorbic acid
Outline: (§1)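 Modified Griess-Ilosavay assay. Test sample in DMSO was mixed with potassium phosphate buffer (10 mM, pH 7.4) and sodium nitroprusside (10 mM stock), then incubated at 25 °C for 150 min to form nitrite. Sulphanilic acid reagent (0.33%) and N-(1-naphthyl)ethylenediamine dihydrochloride (0.1% w/v) were added, and the mixture stood 1–2 min. Absorbance was read at 546 nm against a blank. Ascorbic acid was the positive control and DMSO the blank. IC50 was obtained by […].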

| SMILES | Ratio IC50 |
| --- | --- |
| Cn1c(O)c(C(C2=C(O)CC(C)(C)CC2=O)c2ccc(Cl)cc2Cl)c(=O)n(C)c1=O (centres undefined) | 500 |

Experiment: Nitric oxide scavenging activity by naphthylethylenediamine dihydrochloride based Griesse-Ilosavay method
Outline: as §1

| SMILES | IC50 [µM] |
| --- | --- |
| O=c1[nH]c(O)c(C(c2ccc(Cl)cc2)c2c(O)[nH]c(=O)[nH]c2=O)c(=O)[nH]1 | 304 |
| Cn1c(O)c(C(c2ccc([N+](=O)[O-])cc2)c2c(O)n(C)c(=O)n(C)c2=O)c(=O)n(C)c1=O | 69 |
| CC1(C)CC(=O)C(C(C2=C(O)CC(C)(C)CC2=O)c2ccc([N+](=O)[O-])cc2)=C(O)C1 | 281 |
| O=C1O[C@H]([C@@H](O)CO)C(O)=C1O [ASCORBIC ACID] | 618 |
| CC1(C)CC(=O)C(C(c2ccccc2)c2c(O)[nH]c(=O)[nH]c2=O)=C(O)C1 (centres undefined) | 361 |
| O=c1[nH]c(O)c(C(c2ccc3ccccc3c2)c2c(O)[nH]c(=O)[nH]c2=O)c(=O)[nH]1 | 308 |
| Cn1c(O)c(C(c2ccc(O)cc2)c2c(O)n(C)c(=O)n(C)c2=O)c(=O)n(C)c1=O | 310 |
| Cn1c(O)c(C(c2ccc(Cl)cc2)c2c(O)n(C)c(=O)n(C)c2=O)c(=O)n(C)c1=O | 75 |
| Cn1c(O)c(C(c2ccc(C=O)cc2)c2c(O)n(C)c(=O)n(C)c2=O)c(=O)n(C)c1=O | 113 |
| COc1ccc(C(c2c(O)n(C)c(=O)n(C)c2=O)c2c(O)n(C)c(=O)n(C)c2=O)cc1 | 234 |
| Cc1cccc(C(c2c(O)n(C)c(=O)n(C)c2=O)c2c(O)n(C)c(=O)n(C)c2=O)c1 | 174 |
| Cc1ccc(C(C2=C(O)CC(C)(C)CC2=O)c2c(O)[nH]c(=O)[nH]c2=O)cc1 (centres undefined) | 432 |
| CC1(C)CC(=O)C(C(c2ccc(C=O)cc2)c2c(O)[nH]c(=O)[nH]c2=O)=C(O)C1 (centres undefined) | 439 |
| Cn1c(O)c(C(C2=C(O)CC(C)(C)CC2=O)c2ccccc2)c(=O)n(C)c1=O (centres undefined) | 290 |
| Cc1ccc(C(c2c(O)n(C)c(=O)n(C)c2=O)c2c(O)n(C)c(=O)n(C)c2=O)cc1 | 230 |
| COc1ccc(C(c2c(O)[nH]c(=O)[nH]c2=O)c2c(O)[nH]c(=O)[nH]c2=O)cc1 | 206 |
| Cn1c(O)c(C(c2cccc(Br)c2)c2c(O)n(C)c(=O)n(C)c2=O)c(=O)n(C)c1=O | 70.1 |
| Cc1ccc(C(c2c(O)[nH]c(=O)[nH]c2=O)c2c(O)[nH]c(=O)[nH]c2=O)cc1 | 377 |
| Cn1c(O)c(C(C2=C(O)CC(C)(C)CC2=O)c2ccc(C=O)cc2)c(=O)n(C)c1=O (centres undefined) | 380 |
| O=Cc1ccc(C(c2c(O)[nH]c(=O)[nH]c2=O)c2c(O)[nH]c(=O)[nH]c2=O)cc1 | 330 |
| Cn1c(O)c(C(c2ccc3ccccc3c2)c2c(O)n(C)c(=O)n(C)c2=O)c(=O)n(C)c1=O | 79.1 |
| Cn1c(O)c(C(C2=C(O)CC(C)(C)CC2=O)c2ccc([N+](=O)[O-])cc2)c(=O)n(C)c1=O (centres undefined) | 466 |
| Cn1c(O)c(C(C2=C(O)CC(C)(C)CC2=O)c2ccc(Cl)cc2Cl)c(=O)n(C)c1=O (centres undefined) | 175 |
